Laboratory results: ChEMBL document CHEMBL5506014, “Monophosphoryl Lipid A-Rhamnose Conjugates as a New Class of Vaccine Adjuvants” (J Med Chem, 2024)
Active and inactive are the calls of the source.

What was measured:
Type in all cases: functional, organism-based
Settings in all cases: time 38.0 day
Mus musculus [1] = assay: Immuno-adjuvant activity in sc dosed C57BL/6J mouse model assessed as increase in IgG antibody administered on day 1, 15, 22, and 29 and measured on day 27, 31 and 38 by ELISA analysis
In short: (§1)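 Female C57BL/6 mice, 6−8 weeks old, were given s.c. 0.1 mL doses of KLH-sTn (8.0 μg sTn antigen). The conjugate was mixed 1:1 with PBS, Alum, or a liposomal adjuvant. Liposomes were MPLA-Rha conjugate:DSPC:cholesterol at a 10:65:50 molar ratio, hydrated in 20 mM HEPES pH 7.5 with 150 mM NaCl. Pre-immunization day 0 blood served as blank.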

Mus musculus [2] = assay: Immuno-adjuvant activity in sc dosed C57BL/6J mouse model assessed as increase in IgM antibody level administered on day 1, 15, 22, and 29 and measured on day 27, 31 and 38 by ELISA analysis; in short: as §1
Mus musculus [3] = assay: Immuno-adjuvant activity in sc dosed C57BL/6J mouse model assessed as increase in anti-KLH antibodies level administered on day 1, 15, 22, and 29 and measured on day 27, 31 and 38 by ELISA analysis; in short: as §1
Mus musculus [4] = assay: Immuno-adjuvant activity in sc dosed C57BL/6J mouse model assessed as increase in anti-sTn IgG antibodies level administered on day 1, 15, 22, and 29 and measured on day 27, 31 and 38 by ELISA analysis; in short: as §1
Mus musculus [5] = assay: Immuno-adjuvant activity in sc dosed C57BL/6J mouse model assessed as increase in anti-KLH IgG antibodies level administered on day 1, 15, 22, and 29 and measured on day 27, 31 and 38 by ELISA analysis; in short: as §1
Mus musculus [6] = assay: Immuno-adjuvant activity in sc dosed C57BL/6J mouse model assessed as increase in anti-KLH IgM antibodies level administered on day 1, 15, 22, and 29 and measured on day 27, 31 and 38 by ELISA analysis; in short: as §1
Mus musculus [7] = assay: Immuno-adjuvant activity in sc dosed C57BL/6J mouse model assessed as increase in anti-KLH total antibodies level administered on day 1, 15, 22, and 29 and measured on day 27, 31 and 38 by ELISA analysis; in short: as §1

Measured: Activity

CCCCCCCCCCCC(=O)O[C@H](CCCCCCCCCCC)CC(=O)N[C@H]1[C@H](OC[C@H]2O[C@@H](OC)[C@H](NC(=O)C[C@@H](CCCCCCCCCCC)OC(=O)CCCCCCCCCCC)[C@@H](OC(=O)C[C@H](O)CCCCCCCCC)[C@@H]2O)O[C@H](CNC(=O)CCO[C@H]2O[C@@H](C)[C@H](O)[C@@H](O)[C@H]2O)[C@@H](OP(=O)(O)O)[C@@H]1OC(=O)C[C@H](O)CCCCCCCCC
active: Mus musculus [1] | Mus musculus [2]

CCCCCCCCCCCC(=O)O[C@H](CCCCCCCCCCC)CC(=O)N[C@H]1[C@H](OC[C@H]2O[C@@H](OC)[C@H](NC(=O)C[C@@H](CCCCCCCCCCC)OC(=O)CCCCCCCCCCC)[C@@H](OC(=O)C[C@H](O)CCCCCCCCC)[C@@H]2O)O[C@H](CNC(=O)CCO[C@@H]2O[C@@H](C)[C@H](O)[C@@H](O)[C@H]2O)[C@@H](OP(=O)(O)O)[C@@H]1OC(=O)C[C@H](O)CCCCCCCCC
active: Mus musculus [1] | Mus musculus [2] | Mus musculus [3] | Mus musculus [4]

CCCCCCCCCCCC(=O)O[C@H](CCCCCCCCCCC)CC(=O)N[C@H]1[C@H](OC[C@H]2O[C@@H](OCCNC(=O)CCO[C@@H]3O[C@@H](C)[C@H](O)[C@@H](O)[C@H]3O)[C@H](NC(=O)C[C@@H](CCCCCCCCCCC)OC(=O)CCCCCCCCCCC)[C@@H](OC(=O)C[C@H](O)CCCCCCCCC)[C@@H]2O)O[C@H](CO)[C@@H](OP(=O)(O)O)[C@@H]1OC(=O)C[C@H](O)CCCCCCCCC
active: all assays above

CCCCCCCCCCCC(=O)O[C@H](CCCCCCCCCCC)CC(=O)N[C@H]1[C@H](OC[C@H]2O[C@@H](OCCNC(=O)CCO[C@H]3O[C@@H](C)[C@H](O)[C@@H](O)[C@H]3O)[C@H](NC(=O)C[C@@H](CCCCCCCCCCC)OC(=O)CCCCCCCCCCC)[C@@H](OC(=O)C[C@H](O)CCCCCCCCC)[C@@H]2O)O[C@H](CO)[C@@H](OP(=O)(O)O)[C@@H]1OC(=O)C[C@H](O)CCCCCCCCC
not listed: Mus musculus [3] | Mus musculus [4]
active: all other assays above
